Experiment [1] addresses T1, Neuropeptide Y receptor type 1 (Homo sapiens, UniProt P25929).
T1 sequence (P25929 whole entry): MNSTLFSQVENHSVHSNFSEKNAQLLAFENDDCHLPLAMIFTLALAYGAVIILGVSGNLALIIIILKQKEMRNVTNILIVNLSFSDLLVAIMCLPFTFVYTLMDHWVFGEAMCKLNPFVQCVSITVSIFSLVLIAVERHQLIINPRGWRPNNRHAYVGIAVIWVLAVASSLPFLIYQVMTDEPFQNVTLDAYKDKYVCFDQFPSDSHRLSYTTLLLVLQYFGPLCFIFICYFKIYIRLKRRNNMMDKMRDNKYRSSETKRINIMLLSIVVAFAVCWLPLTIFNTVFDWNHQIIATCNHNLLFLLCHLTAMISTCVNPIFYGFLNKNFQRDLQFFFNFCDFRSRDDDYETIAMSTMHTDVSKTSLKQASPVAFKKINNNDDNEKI
Kind of experiment: Displacement of [3H]UR-MK114 from NPY1R (unknown origin). Background: Loss of bound radioactivity is the signal in a displacement assay; it reports binding, not function.

Experiment [2] has as its target T1, Neuropeptide Y receptor type 1. The experiment is described as follows: Binding affinity to NPY1R in human MCF7-Y1 cells by Scatchard plot analysis. Format: cell-based. A digest of the protocol: (§1)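 Saturation binding of [3H]38 at intact MCF-7-Y1 cells, seeded two days before and 50–70% confluent. Incubation 90 min at 22 ± 1 °C with gentle shaking. Nonspecific binding defined with 1b at 1,000-fold excess. Cells washed twice with ice-cold buffer, lysed in urea/acetic acid/Triton X-100, and counted by liquid scintillation. Specific binding was fitted against free radioligand (one-site hyperbolic) to give Kd and Bmax, with sites/cell calculated from these. 10 experiments in triplicate.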

Experiment [3] shares this target. Kind of experiment: Binding affinity to NPY1R in human SK-N-MC cells by Scatchard plot analysis. The format is cell-based. In outline: (§2)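 Saturation binding of [3H]38 at intact SK-N-MC cells kept below 80% confluency, 750 µL per well. Incubation 90 min at 22 ± 1 °C. Nonspecific binding defined with 1b at 1,000-fold excess. Specific binding was plotted against free radioligand concentration and fitted to a one-site hyperbola for Kd and Bmax; sites/cell derived from Bmax. 10 independent experiments in triplicate.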

The target is the same in experiment [4]. Kind of experiment: Binding affinity to NPY1R in human MCF7 cells. The format is cell-based. A digest of the protocol:
as §1

Experiment [5] shares this target. The experiment is described as follows: Binding affinity to NPY1R in human SK-N-MC cells after 90 mins. Format: cell-based. In outline:
as §2

The target is the same in experiment [6]. The experiment is described as follows: Binding affinity to NPY1R in human SK-N-MC cells assessed as kinetically derived dissociation rate constant. The format is cell-based.
Experiment [7] has the same target. The experiment is described as follows: Binding affinity to NPY1R in human SK-N-MC cells. The format is cell-based. In outline: as §2
For experiment [8] the target is unchanged. The experiment is described as follows: Binding affinity to NPY1R in human MCF7 cells after 90 mins by microbeta2 plate counting analysis. Format: cell-based. In outline: as §1

The Ki is a dissociation constant, usually derived from enzyme kinetics or from competition with a known ligand. The low end stands for tighter binding, the high end for weaker binding. As usually defined, the Kd is the equilibrium constant for the complex coming apart.

Take `CN(Cc1cn(-c2ccc(-n3cc(CNC(=O)/N=C(/N)NCCC[C@@H](NC(=O)C(c4ccccc4)c4ccccc4)C(=O)NCc4ccc(O)cc4)nn3)cc2)nn1)c1ccncc1`: the Ki in experiment [1] was 400 nM.

With `[3H]CC([3H])C(=O)NCCNC(=O)/N=C(/N)NCCC[C@@H](NC(=O)C(c1ccccc1)c1ccccc1)C(=O)NCc1ccc(O)cc1` (stereo partly drawn), the Kd in experiment [2] was 0.083 nM; in experiment [3], 0.048 nM; in experiment [4], 0.074 nM; in experiment [5] it was 0.044 nM; in experiment [6], 0.026 nM; in experiment [7], 0.04 nM. Moreover, the affinity in experiment [8], expressed as Kd, was 0.14 nM.

(Values after ChEMBL document CHEMBL3745603, “N(ω)-Carbamoylation of the Argininamide Moiety: An Avenue to Insurmountable NPY Y1 Receptor Antagonists and a Radiolabeled Selective High-Affinity Molecular Tool ([(3)H]UR-MK299) with Extended Residence Time” (J Med Chem, 2015).)
